# This excerpt belongs to a sample that is enriched for hits.
# FLuc inh counter – inhibits firefly luciferase, flagging false hits in luciferase inhibition screens. P08659. ATPLite firefly luciferase biochemical luminescence, 10 min. inhibition, % at 10 µM. hit rate 1.5% among 200,000;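 active = inhibition above about 50% when tested at 10 µM, limit read from the data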
# FLuc stim CS – firefly luciferase counter-screen for stimulation assays. P08659. AID 1027. activation factor at 10 µM. ATPlite luciferase biochemical, luminescence, 10 min; 0 = ATP-free wells, 1 = DMSO control. 200,000 tested, under 10 active;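 active = luciferase activation factor, scaled between plate controls, of at least 2 with compound at 10 µM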
#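 System: luciferase plus luciferin reagent, cell-free; medium: PBS as buffer for the ATP substrate; dosing: test compounds dosed from 2 mM stocks in 100% DMSO; timing: 10 min post-reagent at room temperature; measured by: luminescence measurement of luciferase light output; evaluation: luciferase activation, seen as luminescence increase over controls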
# ABCB1 block – human ABCB1 inhibition, ABCG2 as counter-screen | CCRF-Adr cells, JC-1 efflux, flow cytometry | AID 1326 | inhibition, % at 6.6 µM | P08183 | hit rate 0.067% among 190,000; in the data active = inhibition above about 40%;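 also: higher value means more JC-1 retained so stronger ABCB1 efflux block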
# ABCB6 inh MLPCN – blocks the human ABCB6 transporter; fluorescence ratio to DMSO, % at 10 µM; hit rate 0.19% among 360,000; K562-ABCB6 porphyrin accumulation, flow cytometry, 1 h; hits give low values; Q9NP58; AID 602162;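 active = fluorescence ratio to DMSO below 75%, the collection mean minus 3 SD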;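 also: signal is porphyrin accumulated inside mitochondria; lower ratio means ABCB6 inhibition with less porphyrin fluorescence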
# Diaph act CS – counter-screen for diaphorase-based assays: diaphorase activators and chemical reducers | AID 1229 | activation factor at 20 µM | hit rate 0.005% among 190,000 | Diaphorase/resazurin coupled assay, resorufin fluorescence, 16 min; hits give high values; 1 = vehicle wells, 0 = NADH-free wells;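 active = diaphorase activity raised at least twofold by the compound at 20 µM; inactive = activation factor below 2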
#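 Material: purified diaphorase enzyme from Clostridium kluyveri / Medium: HEPES pH 7.4 buffer with MgCl2 and Tween 20 / Schedule: enzyme reaction of 16 min at room temperature / Measured by: resorufin fluorescence, excitation 544 nm, emission 590 nm / Evaluation: rise in resorufin formation, marking diaphorase activation or chemical reduction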
# ABCG2 inh – human ABCG2 inhibition, ABCB1 as counter-screen; Q9UNQ0; IgMXP3 cells, JC-1 efflux, flow cytometry; inhibition, % at 6.6 µM; hit rate 0.1% among 190,000; AID 1325;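 active = inhibition above 80%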
# Target sequence (Q9UNQ0 whole entry, looked up): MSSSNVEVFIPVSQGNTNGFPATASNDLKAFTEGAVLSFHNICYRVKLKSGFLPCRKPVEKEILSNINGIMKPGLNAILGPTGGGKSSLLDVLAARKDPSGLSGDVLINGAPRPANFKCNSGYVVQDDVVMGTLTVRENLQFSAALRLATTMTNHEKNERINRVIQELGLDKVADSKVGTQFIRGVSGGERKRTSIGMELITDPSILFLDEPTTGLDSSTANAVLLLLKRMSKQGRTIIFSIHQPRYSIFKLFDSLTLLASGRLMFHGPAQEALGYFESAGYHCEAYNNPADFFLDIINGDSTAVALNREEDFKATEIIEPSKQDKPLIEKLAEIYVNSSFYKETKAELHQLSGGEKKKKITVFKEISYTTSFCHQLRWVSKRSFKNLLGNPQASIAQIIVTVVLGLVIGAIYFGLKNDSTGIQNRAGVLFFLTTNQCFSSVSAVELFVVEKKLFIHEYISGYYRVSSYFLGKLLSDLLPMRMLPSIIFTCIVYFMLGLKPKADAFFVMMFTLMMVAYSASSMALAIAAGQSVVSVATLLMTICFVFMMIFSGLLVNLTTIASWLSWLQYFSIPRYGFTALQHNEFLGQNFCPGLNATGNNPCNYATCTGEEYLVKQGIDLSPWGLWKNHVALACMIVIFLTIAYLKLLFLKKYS
#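 test system = two drug-resistant human cell lines, ABCG2 and ABCB1 | amount = 3 million cells/mL final, two lines in 1:1 ratio | reagent = JC-1 transporter substrate | doses = one concentration, 6.6 µM final | incubation = 10 min at 25 °C | signal = flow cytometric JC-1 green MFI at 530 nm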
# A number is an active result; n = inactive; x = not tested or not shown.
SMILES,FLuc inh counter,FLuc stim CS,ABCB1 block,ABCB6 inh MLPCN,Diaph act CS,ABCG2 inh
O=C(NC1=NCCS1)c1sc2cc(Cl)cc(Cl)c2c1Cl,n,n,n,n,n,n
O=c1cc(-c2ccccc2)[nH]c2nc3ccccc3n12,84.1,n,n,n,n,n
CSc1ccccc1NC(=O)c1cc(-c2cccnc2)nc2ccc(Br)cc12,n,n,n,n,n,n
CCOC(=O)c1nn(-c2ccccc2)cc1O,x,x,x,n,x,x
CC1=C/C(=C\c2ccc3c(c2)OCO3)C(=O)S1,51,n,n,n,n,n
C(=C\c1ccccc1)/C=N/Nc1nc2ccccc2[nH]1,63,n,n,n,n,n
C/C(=N\NC(=O)c1ccc(CSc2nncn2C)cc1)c1cccs1,n,n,n,n,n,n
CCN(CC)C(=O)COc1ccc(/C(C)=N/NC(=O)c2ccccc2Br)cc1,n,n,n,n,n,n
Cc1ccc(C(=O)Nc2ccc3c(c2)nc2n3CCSC2)cc1,62,n,n,n,n,n
O=C(Nc1nc(-c2cccs2)cs1)c1ccco1,53,n,n,n,n,n
C/C(=N\OC(=O)c1ccc(F)cc1)c1nccs1,87,n,n,n,n,n
CN(C)/C=C/C(=O)c1ccc(-n2cccc2)cc1,84.8,n,n,n,n,n
CCn1c(SCC(=O)NCc2ccco2)nc2ccccc2c1=O,n,n,n,n,n,n
COCCOC(=O)CSc1ncccc1-c1nc2cc(C)c(C)cc2[nH]1,74.8,n,n,n,n,n
O=C(Nc1ccc2c(c1)OCO2)Nc1ccccn1,50,n,n,n,n,n
COCc1nnc(NC(=O)c2sc3ccccc3c2Cl)s1,63,n,n,n,n,n
COc1ccc(C(=O)Nn2c(SCC(=O)NC3CCCCC3)nc3ccccc3c2=O)cc1,58,n,n,n,n,n
O=C(Nc1ccc(F)cc1)c1csc(Cc2ccccc2)n1,53,n,n,n,n,n
CN=c1scc(-c2ccccc2F)n1/N=C/c1ccc(O)c(O)c1O,98,n,n,n,n,n
CC1Sc2ccc(S(=O)(=O)CCC(=O)NC3CCCC(C)C3C)cc2NC1=O (centres undefined),x,x,x,n,x,x
O=C(NC1=NCCS1)c1sc2ccccc2c1Cl,56,n,n,n,n,n
COc1ccc(C(=O)Nn2c(SCC(=O)NCc3ccco3)nc3ccccc3c2=O)cc1,54,n,n,n,n,n
CCCCN1CC(N(C)CCN(C)C)CS1(=O)=O (centres undefined),x,x,x,n,x,x
Cc1nc2nc(NC(=O)c3ccco3)[nH]n2c(=O)c1C,x,x,x,n,x,x
COc1ccc(Nc2nnc(SCC(=O)N3CCCC3)s2)cc1,n,n,n,n,n,n
SMILES,FLuc inh counter,FLuc stim CS,ABCB1 block,ABCB6 inh MLPCN,Diaph act CS,ABCG2 inh
CC1COc2c3ccccc3nn21 (centres undefined),x,x,x,n,x,x
O=C(N/N=C/c1cccc([N+](=O)[O-])c1)c1ccc2c(c1)OCCO2,84,n,n,n,n,n
COC(=O)c1ccc2nc(NC(=O)C3CCCCC3)sc2c1,n,n,n,n,n,n
O=C(NC1=NCCS1)c1cc(-c2ccc(-c3ccccc3)cc2)nc2ccccc12,73,n,n,n,n,n
N#CC1(NC(=O)COC(=O)c2nccnc2N)CCCCC1,x,x,x,n,x,x
COc1cc(C(O)c2nc(-c3cc4ccccc4o3)cs2)ccc1F (centres undefined),x,x,x,n,x,x
Cc1cccnc1NC(=O)c1sc2ccccc2c1Cl,x,x,x,n,x,x
O=C1C(C=Nc2ccc(F)cc2)=C(O)c2ccccc21,77,n,n,n,n,n
COc1cccc(OCC(=O)Nc2ccccc2-c2ccccc2)c1,n,n,n,n,n,n
COc1ccc(Nc2nnc(SCC(=O)N3CC(=O)Nc4ccccc43)s2)cc1,55,n,n,n,n,n
CN(C)c1cc(O)c(C(=S)Nc2ccccc2)c(N(C)C)c1,n,n,n,n,n,n
Cc1ccccc1N=CC1=C(O)c2ccccc2C1=O,96,n,n,n,n,n
CCc1ccc2oc(-c3ccc(OC)cc3)cc(=Nc3cccc(C(=O)O)c3)c2c1,51.3,n,n,n,n,n
COc1ccc(CCNC(=S)c2ccccc2)cc1OC,x,x,x,n,x,x
Cc1cc(-c2n[nH]c(=S)n2/N=C/C=C/c2ccccc2)n[nH]1,n,n,n,65.0,n,n

# Screening data as filed in PubChem BioAssay.
